System: patients with Rb+ advanced solid tumors or lymphomas
Test: Safety assessments, adverse events
Assay type: in vivo, human
Summary of the method: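 Oral test compound given daily 3-weeks-on/1-week-off in 28-day cycles, with doses escalated by a Bayesian logistic regression model with overdose control. Safety assessments, including ECGs, were done at baseline and at regular intervals. AEs were graded by CTCAE v4.0 and classed as suspected related to treatment. All patients dosed at least once were included; summaries were descriptive per dose level.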

[1] = 400 mg 3-weeks-on/1-week-off, n = 5
[2] = 600 mg 3-weeks-on/1-week-off, n = 67
[3] = 600 mg continuous dosing, n = 7
[4] = 750 mg 3-weeks-on/1-week-off, n = 14
[5] = 900 mg 3-weeks-on/1-week-off, n = 13
[6] = 1,200 mg 3-weeks-on/1-week-off, n = 3
[7] = RDE 600 mg/day 3-weeks-on/1-week-off
[8] = of 67 patients treated at the RDE

CN(C)C(=O)c1cc2cnc(Nc3ccc(N4CCNCC4)cn3)nc2n1C1CCCC1 [ribociclib]
Nausea, Grade All, AE suspected related to study treatment [1]: 1 (20) n (%)
Neutropenia, Grade 3/4, AE suspected related to study treatment [1]: 1 (20) n (%)
Neutropenia, Grade All, AE suspected related to study treatment [1]: 2 (40) n (%)
Thrombocytopenia, Grade 3/4, AE suspected related to study treatment [1]: 0 n (%)
Thrombocytopenia, Grade All, AE suspected related to study treatment [1]: 1 (20) n (%)
Vomiting, Grade 3/4, AE suspected related to study treatment [1]: 0 n (%)
Vomiting, Grade All, AE suspected related to study treatment [1]: 2 (40) n (%)
Anemia, Grade 3/4, AE suspected related to study treatment [2]: 2 (3) n (%)
Anemia, Grade All, AE suspected related to study treatment [2]: 19 (28) n (%)
Appetite decreased, Grade 3/4, AE suspected related to study treatment [2]: 0 n (%)
Appetite decreased, Grade All, AE suspected related to study treatment [2]: 5 (7) n (%)
Blood creatinine increased, Grade 3/4, AE suspected related to study treatment [2]: 0 n (%)
Blood creatinine increased, Grade All, AE suspected related to study treatment [2]: 4 (6) n (%)
Diarrhea, Grade 3/4, AE suspected related to study treatment [2]: 2 (3) n (%)
Diarrhea, Grade All, AE suspected related to study treatment [2]: 18 (27) n (%)
Fatigue, Grade 3/4, AE suspected related to study treatment [2]: 2 (3) n (%)
Fatigue, Grade All, AE suspected related to study treatment [2]: 22 (33) n (%)
Leukopenia, Grade 3/4, AE suspected related to study treatment [2]: 13 (19) n (%)
Leukopenia, Grade All, AE suspected related to study treatment [2]: 31 (46) n (%)
Lymphopenia, Grade 3/4, AE suspected related to study treatment [2]: 12 (18) n (%)
Lymphopenia, Grade All, AE suspected related to study treatment [2]: 15 (22) n (%)
Nausea, Grade 3/4, AE suspected related to study treatment [2]: 1 (1) n (%)
Nausea, Grade All, AE suspected related to study treatment [2]: 30 (45) n (%)
Neutropenia, Grade 3/4, AE suspected related to study treatment [2]: 19 (28) n (%)
Neutropenia, Grade All, AE suspected related to study treatment [2]: 31 (46) n (%)
Thrombocytopenia, Grade 3/4, AE suspected related to study treatment [2]: 6 (9) n (%)
Thrombocytopenia, Grade All, AE suspected related to study treatment [2]: 23 (34) n (%)
Vomiting, Grade 3/4, AE suspected related to study treatment [2]: 0 n (%)
Vomiting, Grade All, AE suspected related to study treatment [2]: 17 (25) n (%)
Anemia, Grade 3/4, AE suspected related to study treatment [3]: 0 n (%)
Anemia, Grade All, AE suspected related to study treatment [3]: 2 (29) n (%)
Appetite decreased, Grade 3/4, AE suspected related to study treatment [3]: 0 n (%)
Appetite decreased, Grade All, AE suspected related to study treatment [3]: 0 n (%)
Blood creatinine increased, Grade 3/4, AE suspected related to study treatment [3]: 0 n (%)
Blood creatinine increased, Grade All, AE suspected related to study treatment [3]: 1 (14) n (%)
Diarrhea, Grade 3/4, AE suspected related to study treatment [3]: 0 n (%)
Diarrhea, Grade All, AE suspected related to study treatment [3]: 0 n (%)
Fatigue, Grade 3/4, AE suspected related to study treatment [3]: 1 (14) n (%)
Fatigue, Grade All, AE suspected related to study treatment [3]: 5 (71) n (%)
Leukopenia, Grade 3/4, AE suspected related to study treatment [3]: 5 (71) n (%)
Leukopenia, Grade All, AE suspected related to study treatment [3]: 6 (86) n (%)
Lymphopenia, Grade 3/4, AE suspected related to study treatment [3]: 2 (29) n (%)
Lymphopenia, Grade All, AE suspected related to study treatment [3]: 3 (43) n (%)
Nausea, Grade 3/4, AE suspected related to study treatment [3]: 0 n (%)
Nausea, Grade All, AE suspected related to study treatment [3]: 3 (43) n (%)
Neutropenia, Grade 3/4, AE suspected related to study treatment [3]: 5 (71) n (%)
Neutropenia, Grade All, AE suspected related to study treatment [3]: 6 (86) n (%)
Thrombocytopenia, Grade 3/4, AE suspected related to study treatment [3]: 0 n (%)
Thrombocytopenia, Grade All, AE suspected related to study treatment [3]: 2 (29) n (%)
Vomiting, Grade 3/4, AE suspected related to study treatment [3]: 0 n (%)
Vomiting, Grade All, AE suspected related to study treatment [3]: 2 (29) n (%)
patients with asymptomatic QTcF prolongation (600 mg/day (RDE)): 9%
Anemia, Grade 3/4, AE suspected related to study treatment [4]: 1 (7) n (%)
Anemia, Grade All, AE suspected related to study treatment [4]: 3 (21) n (%)
Appetite decreased, Grade 3/4, AE suspected related to study treatment [4]: 0 n (%)
Appetite decreased, Grade All, AE suspected related to study treatment [4]: 3 (21) n (%)
Blood creatinine increased, Grade 3/4, AE suspected related to study treatment [4]: 0 n (%)
Blood creatinine increased, Grade All, AE suspected related to study treatment [4]: 3 (21) n (%)
Diarrhea, Grade 3/4, AE suspected related to study treatment [4]: 0 n (%)
Diarrhea, Grade All, AE suspected related to study treatment [4]: 4 (29) n (%)
Fatigue, Grade 3/4, AE suspected related to study treatment [4]: 0 n (%)
Fatigue, Grade All, AE suspected related to study treatment [4]: 5 (36) n (%)
Leukopenia, Grade 3/4, AE suspected related to study treatment [4]: 0 n (%)
Leukopenia, Grade All, AE suspected related to study treatment [4]: 6 (43) n (%)
Lymphopenia, Grade 3/4, AE suspected related to study treatment [4]: 1 (7) n (%)
Lymphopenia, Grade All, AE suspected related to study treatment [4]: 6 (43) n (%)
Nausea, Grade 3/4, AE suspected related to study treatment [4]: 1 (7) n (%)
Nausea, Grade All, AE suspected related to study treatment [4]: 8 (57) n (%)
Neutropenia, Grade 3/4, AE suspected related to study treatment [4]: 5 (36) n (%)
Neutropenia, Grade All, AE suspected related to study treatment [4]: 8 (57) n (%)
Thrombocytopenia, Grade 3/4, AE suspected related to study treatment [4]: 3 (21) n (%)
Thrombocytopenia, Grade All, AE suspected related to study treatment [4]: 5 (36) n (%)
Vomiting, Grade 3/4, AE suspected related to study treatment [4]: 0 n (%)
Vomiting, Grade All, AE suspected related to study treatment [4]: 4 (29) n (%)
Anemia, Grade 3/4, AE suspected related to study treatment [5]: 0 n (%)
Anemia, Grade All, AE suspected related to study treatment [5]: 3 (23) n (%)
Appetite decreased, Grade 3/4, AE suspected related to study treatment [5]: 0 n (%)
Appetite decreased, Grade All, AE suspected related to study treatment [5]: 1 (8) n (%)
Blood creatinine increased, Grade 3/4, AE suspected related to study treatment [5]: 0 n (%)
Blood creatinine increased, Grade All, AE suspected related to study treatment [5]: 2 (15) n (%)
Diarrhea, Grade 3/4, AE suspected related to study treatment [5]: 0 n (%)
Diarrhea, Grade All, AE suspected related to study treatment [5]: 5 (39) n (%)
Fatigue, Grade 3/4, AE suspected related to study treatment [5]: 0 n (%)
Fatigue, Grade All, AE suspected related to study treatment [5]: 10 (77) n (%)
Leukopenia, Grade 3/4, AE suspected related to study treatment [5]: 4 (31) n (%)
Leukopenia, Grade All, AE suspected related to study treatment [5]: 9 (69) n (%)
Lymphopenia, Grade 3/4, AE suspected related to study treatment [5]: 4 (31) n (%)
Lymphopenia, Grade All, AE suspected related to study treatment [5]: 4 (31) n (%)
Nausea, Grade 3/4, AE suspected related to study treatment [5]: 0 n (%)
Nausea, Grade All, AE suspected related to study treatment [5]: 6 (46) n (%)
Neutropenia, Grade 3/4, AE suspected related to study treatment [5]: 5 (39) n (%)
Neutropenia, Grade All, AE suspected related to study treatment [5]: 9 (69) n (%)
Thrombocytopenia, Grade 3/4, AE suspected related to study treatment [5]: 0 n (%)
Thrombocytopenia, Grade All, AE suspected related to study treatment [5]: 6 (46) n (%)
Vomiting, Grade 3/4, AE suspected related to study treatment [5]: 0 n (%)
Vomiting, Grade All, AE suspected related to study treatment [5]: 3 (23) n (%)
Anemia, Grade 3/4, AE suspected related to study treatment [6]: 1 (33) n (%)
Anemia, Grade All, AE suspected related to study treatment [6]: 3 (100) n (%)
Appetite decreased, Grade 3/4, AE suspected related to study treatment [6]: 0 n (%)
Appetite decreased, Grade All, AE suspected related to study treatment [6]: 0 n (%)
Blood creatinine increased, Grade 3/4, AE suspected related to study treatment [6]: 0 n (%)
Blood creatinine increased, Grade All, AE suspected related to study treatment [6]: 0 n (%)
Diarrhea, Grade 3/4, AE suspected related to study treatment [6]: 0 n (%)
Diarrhea, Grade All, AE suspected related to study treatment [6]: 2 (67) n (%)
Fatigue, Grade 3/4, AE suspected related to study treatment [6]: 0 n (%)
Fatigue, Grade All, AE suspected related to study treatment [6]: 3 (100) n (%)
Leukopenia, Grade 3/4, AE suspected related to study treatment [6]: 0 n (%)
Leukopenia, Grade All, AE suspected related to study treatment [6]: 0 n (%)
Lymphopenia, Grade 3/4, AE suspected related to study treatment [6]: 0 n (%)
Lymphopenia, Grade All, AE suspected related to study treatment [6]: 0 n (%)
Nausea, Grade 3/4, AE suspected related to study treatment [6]: 0 n (%)
Nausea, Grade All, AE suspected related to study treatment [6]: 3 (100) n (%)
Neutropenia, Grade 3/4, AE suspected related to study treatment [6]: 1 (33) n (%)
Neutropenia, Grade All, AE suspected related to study treatment [6]: 2 (67) n (%)
Thrombocytopenia, Grade 3/4, AE suspected related to study treatment [6]: 1 (33) n (%)
Thrombocytopenia, Grade All, AE suspected related to study treatment [6]: 2 (67) n (%)
Vomiting, Grade 3/4, AE suspected related to study treatment [6]: 0 n (%)
Vomiting, Grade All, AE suspected related to study treatment [6]: 3 (100) n (%)
Anemia, Grade 3/4, AE suspected related to study treatment (All doses, N = 132): 4 (3) n (%)
Anemia, Grade All, AE suspected related to study treatment (All doses, N = 132): 34 (26) n (%)
Appetite decreased, Grade 3/4, AE suspected related to study treatment (All doses, N = 132): 0 n (%)
Appetite decreased, Grade All, AE suspected related to study treatment (All doses, N = 132): 13 (10) n (%)
Blood creatinine increased, Grade 3/4, AE suspected related to study treatment (All doses, N = 132): 0 n (%)
Blood creatinine increased, Grade All, AE suspected related to study treatment (All doses, N = 132): 14 (11) n (%)
Diarrhea, Grade 3/4, AE suspected related to study treatment (All doses, N = 132): 2 (2) n (%)
Diarrhea, Grade All, AE suspected related to study treatment (All doses, N = 132): 31 (23) n (%)
Fatigue, Grade 3/4, AE suspected related to study treatment (All doses, N = 132): 3 (2) n (%)
Fatigue, Grade All, AE suspected related to study treatment (All doses, N = 132): 59 (45) n (%)
Leukopenia, Grade 3/4, AE suspected related to study treatment (All doses, N = 132): 22 (17) n (%)
Leukopenia, Grade All, AE suspected related to study treatment (All doses, N = 132): 57 (43) n (%)
Lymphopenia, Grade 3/4, AE suspected related to study treatment (All doses, N = 132): 21 (16) n (%)
Lymphopenia, Grade All, AE suspected related to study treatment (All doses, N = 132): 32 (24) n (%)
Nausea, Grade 3/4, AE suspected related to study treatment (All doses, N = 132): 2 (2) n (%)
Nausea, Grade All, AE suspected related to study treatment (All doses, N = 132): 56 (42) n (%)
Neutropenia, Grade 3/4, AE suspected related to study treatment (All doses, N = 132): 36 (27) n (%)
Neutropenia, Grade All, AE suspected related to study treatment (All doses, N = 132): 60 (46) n (%)
Thrombocytopenia, Grade 3/4, AE suspected related to study treatment (All doses, N = 132): 10 (8) n (%)
Thrombocytopenia, Grade All, AE suspected related to study treatment (All doses, N = 132): 40 (30) n (%)
Vomiting, Grade 3/4, AE suspected related to study treatment (All doses, N = 132): 0 n (%)
Vomiting, Grade All, AE suspected related to study treatment (All doses, N = 132): 34 (26) n (%)
grade 3/4 neutropenia [7]: 28%
grade 3/4 thrombocytopenia [7]: 9%
treatment-related fatigue, grade 3/4 (all 132 patients): 2%
treatment-related nausea, grade 3/4 (all 132 patients): 2%
treatment-related neutropenia, all-grade (all 132 patients): 46%
clinically significant arrhythmias (all patients): No clinically significant arrhythmias were observed
patients requiring dose reduction to 400 mg/day [8]: 16
patients with dose interruption without reduction [8]: 13

— article PMC5621377 (Clinical cancer research : an official journal of the …, 2016)
